Measurements gathered from unrelated publications.
Each line is one published result; the experiments were not run side by side.
ACVR1: Activin receptor type-1 (ACVR1, Homo sapiens, UniProt Q04771)
MDH2: Malate dehydrogenase, mitochondrial (MDH2, Sus scrofa, UniProt P00346)
CXCR4: C-X-C chemokine receptor type 4 (CXCR4, Homo sapiens, UniProt P61073)
CYP2C9: Cytochrome P450 2C9 (CYP2C9, Homo sapiens, UniProt P11712)
CDK9 with cyclin T1: Cyclin-dependent kinase 9, with cyclin T1 (CDK9, Homo sapiens, UniProt P50750)
PLA2G5: Phospholipase A2 group V (PLA2G5, Homo sapiens, UniProt P39877)
NTRK3: NT-3 growth factor receptor (NTRK3, Homo sapiens, UniProt Q16288)

SMILES | target | read-out | mode | technique | setting | IC50
NC(=O)c1ccc[n+]([C@@H]2O[C@H](COP(=O)([O-])OP(=O)(O)OC[C@H]3O[C@@H](n4cnc5c(N)ncnc54)[C@H](O)[C@@H]3O)[C@@H](O)[C@H]2O)c1 | Poly [ADP-ribose] polymerase tankyrase-1 (TNKS, Homo sapiens, UniProt O95271) | enzyme activity | inhibitor | – | – | 395 µM
NCc1ccc(Nc2ncc(F)c(Nc3ccccc3)n2)cc1 | ACVR1 | enzyme activity | inhibitor | – | lysate | > 10 µM
CC(C)(C)n1nc(-c2cnc3cc(OC4CC4)ccc3c2)c(C(N)=O)c1N | ACVR1 | cell-free assay | – | – | – | > 10 µM
O=S(=O)(Nc1ccc(-c2nc3cc(NS(=O)(=O)c4ccc(C(F)(F)F)cc4)ccc3o2)cc1)c1ccc(C(F)(F)F)cc1 | MDH2 | enzyme activity | inhibitor | – | – | > 62.5 µM
CCS(=O)(=O)c1ncc(N(Cc2ccccc2)Cc2ccco2)c(C(=O)Nc2ccccc2F)n1 | CXCR4 | β-arrestin recruitment | antagonist | – | – | 50 µM
CCN1CCN(Cc2ccc(NC(=O)c3ccc(C)c(NC(=O)c4cncc(-c5cccs5)c4)c3)cc2C(F)(F)F)CC1 | Ephrin type-A receptor 2 (EPHA2, Homo sapiens, UniProt P29317) | enzyme activity | inhibitor | ADP detection | – | 0.419 µM
Cc1ccc(CN(Cc2ccco2)c2cnc(S(C)(=O)=O)nc2C(=O)Nc2ccc(C)cc2)cc1 | CXCR4 | β-arrestin recruitment | antagonist | – | – | 25 µM
Nc1nc(N)c2nc(CNc3cccc4ccccc34)cnc2n1 | CYP2C9 | enzyme activity | inhibitor | luciferase | – | 11 µM
C=CC(=O)Nc1ccc(N2CCC[C@@H](Nc3ncc(Cl)c(-c4c[nH]c5ccccc45)n3)C2)cc1C | CDK9 with cyclin T1 | enzyme activity | inhibitor | FRET | – | 0.165 µM
CC(C)(C)n1nc(-c2ccc3nc(OC4CC4)ccc3c2)c(C(N)=O)c1N | ACVR1 | cell-free assay | – | – | – | > 10 µM
Cc1cccc(C)c1NC(=O)c1nc(S(C)(=O)=O)ncc1N(Cc1ccccc1)Cc1ccco1 | CXCR4 | β-arrestin recruitment | antagonist | – | – | 316 µM
O=C(Nc1ccc2[nH]nc(-c3ccncc3)c2c1)[C@@H]1CCN(CC(=O)N2CCN(c3ccc(-c4ncccn4)cc3)CC2)C1 | Mitogen-activated protein kinase 3 (MAPK3, Homo sapiens, UniProt P27361) | enzyme activity | inhibitor | radiometric | – | 0.0042 µM
O=c1cc(-c2ccccc2)oc2ccc3ccccc3c12 | CDK9 with cyclin T1 | enzyme activity | inhibitor | ADP detection | – | > 10 µM
CC(=O)c1cccc(/N=N/c2cc(/C=C/C(=O)O)ccc2O)c1 | PLA2G5 | enzyme activity | inhibitor | Ellman | – | 43.9 µM
CCn1ncc2c1-c1cnc(N)c(c1)O[C@H](C)c1cc(F)ccc1-c1nn(C)nc1C2 | NTRK3 | enzyme activity | inhibitor | radiometric | – | 0.154 µM
COc1ccc(S(=O)(=O)Nc2ccc3oc(-c4ccc(NC(=O)c5cccc(C)c5[N+](=O)[O-])cc4)nc3c2)cc1 | MDH2 | enzyme activity | inhibitor | – | – | > 62.5 µM
O=P([O-])(O)C(O)(C[n+]1cccc(-c2ccccc2)c1)P(=O)(O)O (stereo not drawn) | Geranylgeranyl pyrophosphate synthase (GGPS1, Homo sapiens, UniProt O95749) | enzyme activity | inhibitor | – | – | 15.8 µM
CCS(=O)(=O)c1ncc(N(Cc2ccccc2)Cc2ccco2)c(C(=O)Nc2ccc(C)cc2)n1 | CXCR4 | β-arrestin recruitment | antagonist | – | – | 25 µM
O=C(O)c1cccc(SCc2cccc(Nc3ncc4c(-c5ccc(N6CCOCC6)cc5)[nH]nc4n3)c2)c1 | Cyclin-dependent kinase 1, with cyclin B (CDK1, Homo sapiens, UniProt P06493) | enzyme activity | inhibitor | – | – | > 200 µM
O=S(=O)(Nc1ccc(-c2nc3cc(NS(=O)(=O)c4ccc(F)cc4)ccc3o2)cc1)c1ccc(F)cc1 | MDH2 | enzyme activity | inhibitor | – | – | > 62.5 µM
CCn1c(COC(=O)c2ccccc2NC(=O)c2ccco2)nc2cc(S(=O)(=O)N(C)C)ccc21 | CXCR4 | β-arrestin recruitment | antagonist | – | – | 63 µM

SMILES | target | read-out | mode | technique | setting | IC50
Cc1ccc(S(=O)(=O)Nc2ccc(-c3nc4cc(NS(=O)(=O)c5ccc(C)cc5)ccc4o3)cc2)cc1 | MDH2 | enzyme activity | inhibitor | – | – | > 62.5 µM
CNC(=O)c1cc2c(Oc3ccc(NC(=O)C4(C(=O)Nc5ccc(F)cc5)CC4)cc3)ccnc2cc1OC | Tyrosine-protein kinase Mer (MERTK, Homo sapiens, UniProt Q12866) | enzyme activity | inhibitor | TR-FRET | – | 0.003 µM
CCN(CC)CCOCCN(Cc1ccccc1)Cc1nc(Cc2ccccc2)no1 | CXCR4 | β-arrestin recruitment | – | – | – | 398 µM
O=C(O)/C=C/c1ccc(O)c(O)c1 | PLA2G5 | enzyme activity | inhibitor | Ellman | – | 26.8 µM
N=C(N)NCCCC[C@@H]1NC(=O)CCSSC[C@@H](C(N)=O)NC(=O)[C@@H]2CCCN2C(=O)[C@H](Cc2c[nH]c3ccccc23)NC(=O)[C@H](CC(=O)O)NC(=O)CNC1=O | CXCR4 | β-arrestin recruitment | antagonist | – | – | > 30 µM
CC(=O)c1ccc(/N=N/c2cc(/C=C/C(=O)O)ccc2O)cc1 | PLA2G5 | enzyme activity | inhibitor | Ellman | – | 42.5 µM
C/C(=C\C(=O)OCCCCCCCCC(=O)O)C[C@@H]1OC[C@H](C[C@@H]2O[C@H]2[C@@H](C)[C@H](C)O)[C@@H](O)[C@H]1O | CXCR4 | calcium signal | antagonist | – | – | > 100 µM
O=S(=O)(Nc1ccc(-c2nc3cc(NS(=O)(=O)c4ccc(Br)cc4)ccc3o2)cc1)c1ccc(Br)cc1 | MDH2 | enzyme activity | inhibitor | – | – | > 62.5 µM
O=C(O)/C=C\C(=O)Nc1ccc(S(=O)(=O)Nc2ncccn2)cc1 | Dipeptidyl peptidase 4 (DPP4, Homo sapiens, UniProt P27487) | enzyme activity | inhibitor | fluorescence | – | 54.6 µM
O=c1cc(-c2ccccc2)oc2c1ccc1ccccc12 | CDK9 with cyclin T1 | enzyme activity | inhibitor | ADP detection | – | > 100 µM
COc1ccc2c(Oc3ccc4c(C(=O)Nc5ccccc5N)cccc4c3)ccnc2c1 | Proto-oncogene tyrosine-protein kinase Src (SRC, Homo sapiens, UniProt P12931) | enzyme activity | inhibitor | – | – | > 0.5 µM
COc1ccccc1S(=O)(=O)Nc1ccc(-c2nc3cc(NS(=O)(=O)c4ccccc4OC)ccc3o2)cc1 | MDH2 | enzyme activity | inhibitor | – | – | > 62.5 µM
COc1ccc2cc3[n+](cc2c1OC)CCc1cc2c(cc1-3)OCO2 | CYP2C9 | enzyme activity | inhibitor | – | – | 0.7 µM
Nn1cnnc1O | DNA dC->dU-editing enzyme APOBEC-3A (Homo sapiens, UniProt P31941) | enzyme activity | inhibitor | – | – | > 100 µM
Cc1ccc(S(=O)(=O)Nc2ccc(-c3nc4ccc(NS(=O)(=O)c5ccc(C)cc5)cc4[nH]3)cc2)cc1 | MDH2 | enzyme activity | inhibitor | – | – | > 62.5 µM
Cc1cnc(-c2ccc(-c3ccc(NC(=O)Nc4c(F)cc(F)cc4F)cc3F)c3c2C(=O)NC3)[nH]1 | NTRK3 | enzyme activity | inhibitor | – | – | 0.0007 µM
COC(=O)C1CCN(C(=O)c2ccc(N(Cc3ccccc3)Cc3cnc4nc(N)nc(N)c4n3)cc2)CC1 | CYP2C9 | enzyme activity | inhibitor | luciferase | – | 0.316 µM
O=S(=O)(Nc1ccc(-c2nc3cc(NS(=O)(=O)c4ccccc4Cl)ccc3o2)cc1)c1ccccc1Cl | MDH2 | enzyme activity | inhibitor | – | – | > 62.5 µM
CC/C(=N\NC(=O)C(C)Nc1ccccc1)c1ccc(O)c(C)c1O (stereo not drawn) | Serine/threonine-protein kinase Sgk2 (SGK2, Homo sapiens, UniProt Q9HBY8) | enzyme activity | inhibitor | – | – | 0.0117 µM
COc1cc(/C=C/C(=O)c2ccc(NC(=O)c3ccccc3CN3C(=O)c4ccccc4C3=O)cc2)cc(OC)c1OC | Tubulin beta-5 chain (TUBB, Homo sapiens, UniProt P07437) | tubulin polymerisation | inhibitor | ELISA | – | 2.32 µM
CC(C)NCCCC[C@H](NC(=O)[C@H]1CCC(=O)N[C@@H](Cc2ccccc2)C(=O)N[C@@H](Cc2ccc(O)cc2)C(=O)N[C@@H](CCCCNC(C)C)C(=O)N[C@H](CCCNC(=N)N)C(=O)N[C@@H](Cc2ccc3ccccc3c2)C(=O)NCC(=O)N1)C(N)=O | CXCR4 | ligand displacement | – | radioligand | – | 0.0248 µM
